For orientation: IC50 means the concentration that inhibits the measured activity by half.

Structures are written as SMILES. Active and inactive are the calls of the source. No cut-off for these calls is given here.

For test [1], the system named is MCF7. Put plainly: Cytotoxicity against human MCF7 cells assessed as reduction in cell viability after 24 hrs by MTT assay. The conditions noted are these: MCF7, 24 h. In kind it is functional, cell-based. The essentials: (§1)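 Cells seeded ~5 × 10^3 per well in 96-well plates, exposed to 0–40 µM for 24 h. MTT added at 0.5 mg/ml for 3 h, formazan dissolved in DMSO, absorbance read at 540 nm. IC50 taken from plotted curves. Duplicate wells, two independent repeats. MCF7 grown in DMEM, MDA-MB-231 in RPMI, both with 10% FBS at 37 °C and 5% CO2.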
In general terms: Tetrazolium dyes change colour on reduction, which living cells bring about.

In test [2] the test system is MDA-MB-231. Put plainly: Cytotoxicity against human MDA-MB-231 cells assessed as reduction in cell viability after 24 hrs by MTT assay. In kind it is functional, cell-based. To be noted: MDA-MB-231, 24 h. The essentials:
as §1

Test [3] has as its system MDA-MB-231. Put plainly: Induction of apoptosis in human MDA-MB-231 cells assessed as necrotic cells at 2.5 uM after 24 hrs by annexin V-FITC/Propidium iodide staining based flow cytometric analysis (reference value: 0.65%). In kind it is functional. (Flow cytometry measures light scatter and fluorescence of single cells or particles in a stream.)
The subject of test [4] is MCF7. Put plainly: Induction of apoptosis in human MCF7 cells assessed as necrotic cells at 2.5 uM after 24 hrs by annexin V-FITC/Propidium iodide staining based flow cytometric analysis (reference value: 1.22%). In kind it is functional.
The subject of test [5] is MCF7. Put plainly: Induction of autophagy in human MCF7 cells assessed as LC3-2 to LC3-1 protein ratio at 2.5 uM after 24 hrs by Western blot analysis (reference value: 0.22 to 0.8). In kind it is functional. For orientation: In western blotting, separated proteins are transferred to a membrane and probed.
Test [6] relates to MDA-MB-231. Put plainly: Induction of apoptosis in human MDA-MB-231 cells assessed as early apoptotic cells at 2.5 uM after 24 hrs by annexin V-FITC/Propidium iodide staining based flow cytometric analysis (reference value: 1.54%). In kind it is functional.
Test [7] deals with MDA-MB-231. Put plainly: Induction of apoptosis in human MDA-MB-231 cells assessed as late apoptotic cells at 2.5 uM after 24 hrs by annexin V-FITC/Propidium iodide staining based flow cytometric analysis (reference value: 0.08%). In kind it is functional.
Test [8] has as its system MCF7 (Homo sapiens). Put plainly: Induction of apoptosis in human MCF7 cells assessed as increase in cell death at 2.5 uM after 24 hrs by EtBr/AO staining based fluorescence microscopic method.
The subject of test [9] is MCF7. Put plainly: Induction of apoptosis in human MCF7 cells assessed as increase in cell death at 2.5 uM after 24 hrs by EtBr/AO staining based fluorescence microscopic method. In kind it is functional. The essentials:
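~5 × 10^4 MCF7 cells on coverslips given 2.5 µM for 24 h, then PBS-washed and stained with 1:1 ethidium bromide/acridine orange (0.4 mg/ml each). Viewed by fluorescence microscopy, excitation 480 nm with a 515–530 nm barrier filter. Apoptotic, necrotic and viable cells scored from 200 cells per sample.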

For test [10], the system named is MCF7. Put plainly: Induction of apoptosis in human MCF7 cells assessed as late apoptotic cells at 2.5 uM after 24 hrs by annexin V-FITC/Propidium iodide staining based flow cytometric analysis (reference value: 0.2%). In kind it is functional.
The subject of test [11] is MCF7. Put plainly: Induction of apoptosis in human MCF7 cells assessed as early apoptotic cells at 2.5 uM after 24 hrs by annexin V-FITC/Propidium iodide staining based flow cytometric analysis (reference value: 3.94%). In kind it is functional.
In test [12] the test system is MDA-MB-231. Put plainly: Cytotoxicity against human MDA-MB-231 cells assessed as reduction in cell viability at 100 uM after 24 hrs by MTT assay. In kind it is functional, cell-based.
For test [13], the system named is MCF7. Put plainly: Cytotoxicity against human MCF7 cells assessed as reduction in cell viability at 100 uM after 24 hrs by MTT assay. In kind it is functional, cell-based.
Test [14] concerns MCF7. Put plainly: Induction of autophagy in human MCF7 cells assessed as increase in p62 degradation at 2.5 uM after 24 hrs by Western blot analysis. In kind it is functional, cell-based. The essentials: (§2)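 MCF7 cells (~5 × 10^6) left untreated (DMSO control) or exposed to 2.5 µM compound for 24 h. Lysed in RIPA buffer, probed overnight at 4 °C, then given infrared-tagged secondary antibodies for 1 h at 37 °C and imaged by infrared scanning. LC3-II/I ratio and p62 taken by densitometry with GAPDH as loading control. Two independent experiments.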

The subject of test [15] is MCF7. Put plainly: Induction of apoptotic in human MCF7 cells assessed as increase in Bim protein expression at 2.5 uM after 24 hrs by Western blot analysis. In kind it is functional, cell-based. The essentials: (§3)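 MCF7 or MDA-MB-231 cells given 2.5 µM or DMSO for 24 h, then lysed in RIPA buffer. Immunoblots probed overnight at 4 °C, followed by infrared-labelled secondary antibody for 1 h at 37 °C. Bands imaged and quantified densitometrically, with GAPDH as loading control. Representative of two independent experiments.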

Test [16] relates to MCF7. Put plainly: Induction of autophagy in human MCF7 cells assessed as increase in Bcl2L11 mRNA expression at 2.5 uM after 24 hrs by RT-PCR analysis. In kind it is functional, cell-based. In short, it runs like this:
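MCF7 cells given 2.5 µM or DMSO for 24 h. Total RNA extracted with TRIzol and reverse-transcribed, then SYBR Green qPCR across 34 autophagy-regulatory genes (95 °C 10 min; 40 cycles of 95 °C 15 s and 60 °C 1 min). Relative expression by 2^-ΔΔCt against housekeeping genes and DMSO control, shown as log2. Two independent experiments.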

Test [17] deals with MCF7. Put plainly: Induction of autophagy in human MCF7 cells assessed as increase in LC3-2 to LC3-1 protein ratio at 2.5 uM after 24 hrs by Western blot analysis. In kind it is functional, cell-based. The essentials:
as §2

For test [18], the system named is MCF7. Put plainly: Induction of autophagy in human MCF7 cells assessed as increase in Beclin1 protein expression at 2.5 uM after 24 hrs by Western blot analysis. In kind it is functional, cell-based. The essentials:
as §3

Test [19] has as its system MCF7. Put plainly: Induction of autophagy in human MCF7 cells expressing GFP tagged LC3-2 assessed as increase in […] puncta formation at 2.5 uM after 24 hrs by confocal microscopic analysis. In kind it is functional, cell-based. In short, it runs like this:
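MCF7 cells (~1 × 10^6) at 70% confluency on glass-bottom dishes were transiently transfected with GFP-LC3 (Lipofectamine 3000). 24 h later they received 2.5 µM compound or DMSO for another 24 h. Nuclei were stained with Hoechst 33342 and lysosomes with LysoTracker Red DND-99, then imaged by live-cell confocal microscopy. LC3 puncta were counted in at least 10 cells from 3 fields. Two independent experiments.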

As to `O=C1C(=O)c2ccc3ccccc3c2-c2sccc21`, the results for the IC50 in [1] and in [2] were 12.8 µM and 15.6 µM, respectively.
In the case of `Cc1coc2c1C(=O)C(=O)c1c-2ccc2c1CCCC2(C)C` [TANSHINONE IIA], the IC50 in [1] was 7.79 µM; in test [2], 7.7 µM. The Activity in test [3] is on record as 2.11%; in test [4], 5.27%; in test [6] it was 9.23%; in test [7], 0.34%; in test [10], 0.31%; in test [11] it was 2.9%. Moreover, the Ratio in test [5] is reported as 1.46. The result in test [8] and in test [9] was Active.
In the case of `Cc1cc2c3c(ccc2s1)C(=O)C(=O)c1ccsc1-3`, the IC50 in test [1] is 17.5 µM; in [2] it was 23.4 µM.
Consider `O=C1C(=O)c2c(ccc3ccccc23)-c2ccoc21`, for which the IC50 came out at 14.4 µM in [1] and 20.9 µM in test [2].
Consider `Cc1coc2c1C(=O)C(=O)c1c-2ccc2c(C)cccc12` [TANSHINONE I], for which the IC50 was 7.93 µM in test [1] and 7.96 µM in test [2]. The Activity turned out to be 3.56% in [3]; 3.63% in test [4]; 1.44% in test [6]; 0.18% in test [7]; 0.91% in test [10]; 14.3% in test [11]. Also, the Ratio in test [5] is 0.61.
With `CCN(CC)CCCC(C)Nc1ccnc2cc(Cl)ccc12` (centres undefined), the outcome in [12] and in [13] was Active.
For `O=C1C(=O)c2occc2-c2c1ccc1ccccc21`, the IC50 in [1] is 15.8 µM; in test [2], 17.4 µM.
As to `COc1ccc2ccc3c(c2c1)-c1ccsc1C(=O)C3=O`, the IC50 worked out at 8.02 µM in test [1] and 6 µM in test [2]. Besides, the result in [14], in [15], in test [16], in test [17], in test [8] and in [9] was Active. Further, in [19], the result was Active. Besides, the Activity in [3] was determined as 1.19%; in test [4] it was 1.85%; in test [6], 1.8%; in test [7], 0.13%; in [10], 0.55%; in test [11] it was 4.39%. Besides, in test [5], the Ratio worked out at 11.1. Further, the result in test [18] was inactive.
On to `Cc1cc2c3c(ccc2s1)C(=O)C(=O)c1sccc1-3`, for which the IC50 in [1] stood at 14.6 µM; in test [2], 20.6 µM.

Values taken from ChEMBL document CHEMBL4732262, “Identification of two novel thiophene analogues as inducers of autophagy mediated cell death in breast cancer cells” (Bioorg Med Chem, 2021).
